Columns and labels:
[1] = target: T1, Nuclear receptor subfamily 1 group I member 2 (Homo sapiens, UniProt O75469); test: Transactivation of human PXR transfected in HEK cells at 20 uM by luciferase reporter gene assay relative to 12.5 uM rifampin; assay type: cell-based; details: hek293, 20 µM
T1 sequence (O75469 whole entry): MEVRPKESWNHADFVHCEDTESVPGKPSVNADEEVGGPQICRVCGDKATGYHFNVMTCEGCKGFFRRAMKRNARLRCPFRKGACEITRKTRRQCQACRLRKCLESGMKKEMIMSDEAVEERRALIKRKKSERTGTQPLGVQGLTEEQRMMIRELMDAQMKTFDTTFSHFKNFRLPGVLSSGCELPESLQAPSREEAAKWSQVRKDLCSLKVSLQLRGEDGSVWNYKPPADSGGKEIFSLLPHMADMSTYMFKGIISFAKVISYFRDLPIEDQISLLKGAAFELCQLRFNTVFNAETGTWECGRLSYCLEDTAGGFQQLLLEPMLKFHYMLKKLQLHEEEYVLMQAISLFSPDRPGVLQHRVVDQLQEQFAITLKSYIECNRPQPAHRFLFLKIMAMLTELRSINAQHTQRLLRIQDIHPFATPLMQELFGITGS
Outline: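 HEK cells transfected with human PXR fused to a firefly luciferase reporter. Luciferase activity is expressed as percent of the 12.5 µM rifampin response. Run in triplicate; SEM reported.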

[2] = target: T2, 11-beta-hydroxysteroid dehydrogenase 1 (Homo sapiens, UniProt P28845); test: Inhibition of human recombinant 11beta-HSD1 expressed in Escherichia coli using [3H]cortisone by scintillation proximity assay
T2 sequence (P28845 whole entry): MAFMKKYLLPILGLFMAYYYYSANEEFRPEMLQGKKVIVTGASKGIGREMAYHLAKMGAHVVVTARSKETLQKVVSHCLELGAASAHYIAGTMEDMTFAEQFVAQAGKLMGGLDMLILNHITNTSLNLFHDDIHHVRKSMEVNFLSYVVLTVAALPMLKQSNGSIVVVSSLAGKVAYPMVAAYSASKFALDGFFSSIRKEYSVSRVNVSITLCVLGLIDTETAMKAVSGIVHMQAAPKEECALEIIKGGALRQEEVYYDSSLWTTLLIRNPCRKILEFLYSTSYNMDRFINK

[3] = target: T2, 11-beta-hydroxysteroid dehydrogenase 1; test: Inhibition of human 11beta-HSD1 expressed in CHO cells assessed as conversion of cortisone to cortisol by ELISA; assay type: cell-based
[4] = target: T3, 11-beta-hydroxysteroid dehydrogenase type 2 (Homo sapiens, UniProt P80365); test: Inhibition of human 11beta-HSD2 expressed in CHO cells using [3H]cortisol by scintillation proximity assay; assay type: cell-based
T3 sequence (P80365 whole entry): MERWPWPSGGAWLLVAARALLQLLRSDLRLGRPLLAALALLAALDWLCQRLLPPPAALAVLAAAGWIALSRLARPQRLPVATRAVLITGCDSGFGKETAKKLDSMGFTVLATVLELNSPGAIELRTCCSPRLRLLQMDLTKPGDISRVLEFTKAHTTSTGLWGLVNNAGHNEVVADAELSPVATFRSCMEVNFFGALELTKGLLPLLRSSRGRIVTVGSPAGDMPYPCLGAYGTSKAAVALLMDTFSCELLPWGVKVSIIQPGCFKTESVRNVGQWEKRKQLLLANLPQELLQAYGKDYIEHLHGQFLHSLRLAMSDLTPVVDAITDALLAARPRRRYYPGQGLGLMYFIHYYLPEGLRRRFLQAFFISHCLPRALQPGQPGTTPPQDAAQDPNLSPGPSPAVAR
Outline: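 Human 11β-HSD2 from CHO cells with [3H]cortisol 3 nM and NAD+ 300 µM, in 0.1 M sodium phosphate pH 7.6. 1 h at room temperature, then stopped with 18β-glycyrrhetinic acid. Anticortisol antibody and antimouse SPA beads added for 30 min; radiometric read-out.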

Activity [1] [%] | Ki [2] [nM] | IC50 [3] [nM] | IC50 [4] [µM] | Structure (SMILES)
68 | – | – | – | C[C@H](NC1=NC(=O)C(C)(C(C)(C)O)S1)c1ccccc1 (stereo partly specified)
10 | 65 | 51 | > 10 | C[C@H](NC1=NC(=O)C(C)(C(C)(C)O)S1)c1ccc(F)cc1 (stereo partly specified)
– | 210 | 300 | – | C[C@H](NC1=NC(=O)[C@@](C)(C(C)(C)O)S1)c1ccc(F)cc1
26 | 49 | 32 | > 10 | C[C@H](NC1=NC(=O)C(C)(C2(O)CCC2)S1)c1ccc(F)cc1 (stereo partly specified)

Reference: ChEMBL document CHEMBL1151735, “Further studies with the 2-amino-1,3-thiazol-4(5H)-one class of 11beta-hydroxysteroid dehydrogenase type 1 inhibitors: reducing pregnane X receptor activity and exploring activity in a monkey pharmacodynamic model” (J Med Chem, 2008)
